Screens as filed in PubChem.
Only some compounds are listed: those with a hit (about 2.3% of all), similar ones and a draw of the others.
TRPC4 inh – blocks the mouse TRPC4 cation channel; Q9QUQ5; HEK293 TRPC4beta/mu-opioid, DAMGO-evoked Fluo4 calcium flux; stronger effect = lower value; B-score at 10 µM; actives 0.39% (n = 300,000); AID 2247;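 active = B-score over 3 SD under the library average, no early fluorescence shift, positive overall ratio signal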
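Material: HEK293 cells with stable TRPC4beta plus mu-opioid receptor expression; probe or stimulus: DAMGO in two steps, submaximal then maximal; technique: Fluo4 calcium fluorescence by kinetic imaging, 5 s 1 Hz baseline; measure: integrated fluorescence ratio relative to baseline, converted to per-well B score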
TRPC4 act – opens the mouse TRPC4 cation channel; B-score at 10 µM; HEK293 TRPC4beta/mu-opioid, Fluo4 calcium fluorescence; stronger effect = higher value; Q9QUQ5; actives 0.49% (n = 310,000);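 active = B-score above 5 SD of library B-scores, and initial fluorescence ratio not above library mean plus 5 SD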;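 also: positive B-score marks a calcium rise read as TRPC4 activation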
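Assay system: HEK293 cells stably co-expressing mouse TRPC4beta and mu-opioid receptor / Timing: Fluo4 dye loading 45 min at room temperature, 110 s recording / Signal: Fluo4 calcium-sensitive dye fluorescence, kinetic, 1 Hz baseline / Read-out: integrated baseline-normalised fluorescence ratio, converted to per-well B score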
TRPC6 activator – mouse TRPC6 channel activation. Q61143. HEK293-TRPC6 membrane potential dye fluorescence; stronger effect = higher value. B-score at 10 µM. actives 0.13% (n = 310,000). AID 2550;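 active = B-score of the integrated fluorescence ratio above library mean plus 3 SD, and starting fluorescence ratio within library mean plus 5 SD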;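 also: higher score means more depolarization so channel activation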
TRPC6 inhibitor – blocks the mouse TRPC6 cation channel | Q61143 | HEK293-TRPC6, membrane potential dye, ACh-evoked depolarization; stronger effect = lower value | B-score at 10 µM | actives 1.1% (n = 310,000) | AID 2553;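 active = B-score under library mean minus 3 SD, initial fluorescence not abnormally high, positive integrated signal ratio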;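 also: B-score derived from integrated fluorescence ratio over the kinetic read; more negative B-score means stronger inhibition of depolarization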
TRPC4 potent – allosterically enhances the mouse TRPC4 cation channel; B-score at 10 µM; actives 0.42% (n = 310,000); Q9QUQ5; HEK293 TRPC4beta/mu-opioid, DAMGO EC20, Fluo-4 Ca2+ flux; stronger effect = higher value;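 active = B-score of calcium response area above 5 SD of library B-scores, with initial fluorescence ratio within 5 SD of library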
Numbers stand for hits; i = inactive.

SMILES	TRPC4 inh	TRPC4 act	TRPC6 activator	TRPC6 inhibitor	TRPC4 potent
COc1ccc(C(=O)C2CCCN(C(=O)c3cccs3)C2)cc1F (stereo unspecified)	i	i	i	i	i
Cc1sc2ncnc(NCC(c3ccco3)N(C)C)c2c1C (stereo unspecified)	i	188	i	i	i
Cc1cc(C)c(N=C2SCC(=O)N2Cc2ccco2)c(C)c1	-5	i	i	i	i
Cn1nccc1C(=O)N1CCCC(N2CCN(Cc3ccc4c(c3)OCO4)CC2)C1 (stereo unspecified)	i	i	i	i	i
Cc1cccn2c(=O)c(/C=C(\C#N)C(=O)NCc3ccccc3)c(N3CCC(C(N)=O)CC3)nc12	i	i	i	i	i
Cc1ccc2cc(/C=N/Nc3nc4ccccc4[nH]3)c(Cl)nc2c1	i	i	i	i	i
O=C(NCCc1ccc(Cl)cc1)C1CCN(C(=O)c2ccc(F)cc2)CC1	i	i	i	i	i
Cc1cc(Cl)c(Cl)cc1S(=O)(=O)NCCCn1ccnc1	i	i	i	i	11
CC(C)Oc1cccc(C(=O)C2CCCN(Cc3ccc4nonc4c3)C2)c1 (stereo unspecified)	i	i	i	i	i
CCOc1ccccc1C(=O)N1CCN(c2cccc(Cl)c2)CC1	i	i	i	i	i
O=C(c1ccc([N+](=O)[O-])cc1)N1CCN(c2ncc(Br)cn2)CC1	i	219	i	i	i
Cc1ccc(NS(=O)(=O)c2ccc(C(=O)N3CC(C)OC(C)C3)cc2)cc1 (stereo unspecified)	i	53	i	i	i
Oc1cccc(-c2nc3ccccc3s2)c1	i	i	i	i	i
CCC(C(=O)O)N1C(=O)c2ccccc2C1=O (stereo unspecified)	i	i	i	i	i
CCN(CC)S(=O)(=O)c1ccc(N2CCOCC2)c(NC(=O)c2ccccc2)c1	i	i	i	i	i
CN1CCN(c2ccc(C(F)(F)F)cc2NC(=O)Nc2ccccc2)CC1	i	105	i	i	17
CC1(C)Oc2nc3ccccc3n2/C1=C\C#N	i	i	i	i	i
Cn1c2c(c(=O)n(C)c1=O)C(C(F)(F)F)(C(F)(F)F)N=C(CCC1CCCCC1)N2	i	i	i	i	11
CCN(CC)c1ccc(C(=S)NCc2ccccc2)cc1	i	i	i	i	i
CCCn1c(=O)c2ccccc2n2c(SCCOc3ccccc3)nnc12	-7	i	i	i	i
CN(C)CC/C=C1\c2cc(Cl)ccc2Sc2cc(F)c(F)cc21	i	i	i	-5.5	i
CCOC(=O)C(C(=O)Nc1ccccc1)C1CCCCC1 (stereo unspecified)	i	i	i	i	i
CCCNC(=S)N1CCN(C(c2ccccc2)c2ccccc2)CC1	i	i	i	i	i
Cc1ccc(-c2c[n+](CC(=O)Nc3nc(-c4ccc(F)cc4)cs3)c3n2CCC3)cc1	-6	i	i	i	i
CCCN(CCC)CCCNC(=O)c1ccc2c(Cl)c3c(nc2c1)CCC3	i	124	i	i	i
SMILES	TRPC4 inh	TRPC4 act	TRPC6 activator	TRPC6 inhibitor	TRPC4 potent
COc1cccc(CN2C(=O)C(C)N(C(=O)c3c(F)cccc3F)c3ccccc32)c1 (stereo unspecified)	i	i	i	i	i
COc1ccc(C(=O)C2CCCN(Cc3ccc(Sc4nncn4C)o3)C2)cc1F (stereo unspecified)	i	131	i	i	i
CNC(=S)N1N=C(c2ccccc2)CC1c1ccc(OC)c(OC)c1 (stereo unspecified)	i	i	i	i	11
Cn1c(SCC(=O)NC2CCCCC2)nnc1-c1ccncc1	i	i	i	i	i
Cc1ccc2[nH]c(C(=O)N3CCCCC3)cc2c1	i	i	i	i	i
CC(Sc1nc2sc3c(c2c(=O)n1-c1ccccc1)CCCC3)C(=O)O (stereo unspecified)	i	i	i	i	17
Clc1ccc(OCCn2ccnc2)c2ccccc12	i	53	i	i	i
CCOc1c(Br)cc(CNC2CCCCCCC2)cc1OC	-6	i	i	i	i
O=C(Nc1ccc2c(c1)CCCN2C(=O)c1ccco1)c1cc([N+](=O)[O-])ccc1Cl	i	i	i	i	i
Clc1cccc(OCCCN2CCCC2)c1Cl	i	i	i	i	i
CCCCC1C(=O)CC[C@H]2[C@@H]1CC(=O)[C@@H]2C/C=C\CCCC(=O)O (stereo partly specified)	i	i	i	i	i
COC(=O)c1ccc(N2CCN(C)CC2)c(NC(=O)COc2cccc(C)c2)c1	i	63	i	i	i
CCOC(=O)C1CCN(C(=O)CSc2nc3ncccc3[nH]2)CC1	i	i	i	i	i
COc1cccc(N(C(=O)c2snc(C(N)=O)c2N)C(C(=O)NCC2CCCO2)c2ccc3ncccc3c2)c1 (stereo unspecified)	-6	i	i	i	i
Fc1ccc(C(c2nnnn2Cc2cccs2)N2CCN(C3CCCCC3)CC2)cc1 (stereo unspecified)	i	138	i	i	i
CCN1CCN(C(CNS(=O)(=O)c2ccc(Cl)cc2)c2cccnc2)CC1 (stereo unspecified)	i	i	i	i	i
Cc1ccc(N2C(=O)CS/C2=N\C(=S)Nc2ccccc2)cc1	i	i	i	i	i
O=C(CC1OC(=O)c2ccccc21)Nc1cccc(S(=O)(=O)N2CCCCCC2)c1 (stereo unspecified)	i	i	i	i	i
Cc1ccc2[nH]c3c(N4CCc5ccccc5C4)ncnc3c2c1	i	76	i	i	i
COc1ccc(C(CNC(=O)C2CCN(S(=O)(=O)c3ccc(F)cc3)CC2)N(C)C)cc1 (stereo unspecified)	i	137	i	i	i
Cc1cc(C)c(OCCCNCc2ccccc2)c(Br)c1	i	i	i	i	i
Cn1c(=O)c2c(nc(Cl)n2CC(=O)NC2(C#N)CCCCC2)n(C)c1=O	i	i	i	i	i
CN(C)c1ccc(NC(=O)C2C3C=CC(C3)C2C(=O)O)cc1 (stereo unspecified)	i	i	i	i	21
CCOC(=O)C1(Cc2cccc(OC)c2)CCN(Cc2ccc(OC)c(O)c2)CC1	-8	i	i	i	i
CCCCOC(=O)c1ccc(NC(=S)NC(=O)c2ccco2)cc1	i	i	i	i	i
OCC1CCCCN1CCNCc1cn[nH]c1-c1cccc2ccccc12 (stereo unspecified)	i	i	i	i	i
Cc1ccccc1C(=O)Nc1ccc(C(=O)N/N=C/c2ccc(O)cc2)cc1	i	i	i	i	i
Cc1nn(C(=O)c2cccnc2)c(C)c1Sc1ccccc1	-6	i	i	i	i
CC(C)c1nc(SCc2ccccn2)c2c(=O)n(C)c(=O)n(C)c2n1	i	52	i	i	i
